Results from the EternaBench riboswitch data.

Tested on: MS2 coat protein
Experiment: apparent Kd, MS2 coat protein; higher = weaker binding; RNA-MaP array; theophylline 2 mM where present
Method in brief: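 The apparent Kd comes from binding curves fitted cluster by cluster, filtered, and summarised as a median. Those curves followed SNAP-549-labelled MS2 coat protein from 0.7 or 1.5 nM, doubling to 3 µM, on Illumina sequencing-chip clusters where stalled E. coli RNA polymerase had transcribed the designs, without and then with constant ligand. The buffer was 100 mM Tris-HCl pH 7.5, 80 mM KCl, 4 mM MgCl2, BSA, DTT, yeast tRNA and Tween-20, and green signal was normalised to red-channel RNA signal and control-cluster median Fmax.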

[1] = designed as: OFF switch for theophylline, no ligand
[2] = ligand present: theophylline, designed as: OFF switch for theophylline
[3] = designed as: ON switch for theophylline, no ligand
[4] = ligand present: theophylline, designed as: ON switch for theophylline

Sequence | apparent Kd [1] [µM] | apparent Kd [2] [µM] | apparent Kd [3] [µM] | apparent Kd [4] [µM]
AAACGUUGCUGCGAUACCAGACAUGAGGAUCACCCAUGUACCAAGGUAAGAAAAUAACAUGUCCCUUGGCAGCGCAGCAACGAAA | 0.0154 | 0.412 |  | 
AUGUAAGUGGUGUCACUGUGGUCUAGUGAUACCAGUAUCGAAAGAUACCCUUGGCAGCGCUAGAACAUGAGGAUCACCCAUGUUU | 0.0688 | 0.0343 |  | 
UGGUUUGUGAUGGAUACCAGCAGAGAAAACGUUUAUCCUAACAUGAGGAUCACCCAUGUAUGCCCUUGGCAGCUGUUGUGGGCUA | 0.032 | 0.0349 |  | 
UCGUGUAUUUCGGAUACCAGUGAAAUCGAUACAUGAGGAUCACCCAUGUGAGAGGAUGUACACCCUUGGCAGCUGUCUGUAUCUG |  |  | 0.0163 | 0.0152
UGCAUCAUAAUCAUGUAGGUGCUAGGUGAUACCAGCAUCGAAAGAUGCCCUUGGCAGCACCAACAUGAGGAUCACCCAUGUAAUA |  |  | 0.216 | 0.0971
CGUAUUGUAACUGAUACCAGUGUACUGACAUGAGGAUCACCCAUGUUGGGUUUUGUUGUACACCCUUGGCAGCAGAAUCAAUACG | 0.0687 | 0.122 |  | 
GCACUACAUGAGGAUCACCCAUGUGCAGAUACCAGAGGUGUAUGCCUCCCUUGGCAGCUGAGUAGCUCUGGAGGCCUAUUGGUUU |  |  | 0.015 | 0.0191
UUAUUUAUAAUGGAUACCAGUCGUAUGGCCCGGAAUCCUGACAUGAGGAUCACCCAUGUCGACCCUUGGCAGCUGUUAUGGGUUU | 0.0145 | 0.0246 |  | 
CAUAUUGUAACUGAUACCAGUGUACUGACAUGAGGAUCACCCAUGUUGGGUUUUGUUGUACACCCUUGGCAGCAGAAUCAAUAUG | 0.0687 | 0.0892 |  | 
CUCCGAGGCUAUACUAUACGCCUUUGUGAUACCAGAAUAAAUAUAUUCCCUUGGCAGCAUCACAUGAGGAUCACCCAUGUGCCAU |  |  | 0.0117 | 0.018
GAUGAUAUUGCAGAUACCAGACACAUGAGGAUCACCCAUGUCGCUGGGUUACUGGAUCGUGUCCCUUGGCAGCUGCGAUAUCAUC | 0.286 | 0.0694 |  | 
AGCUCAGAGAGUGAUACCAGACUACAUGAGGAUCACCCAUGUUACUUUUAAAUAUCAUGAGUCCCUUGGCAGCACAAGAAGAGCA | 0.081 | 0.168 |  | 
AGAUCUUUCGAAAGAAGGAUCUUGGCUGAUACCAGAGACGAAAGUCUCCCUUGGCAGCAGUGCCAACAUGAGGAUCACCCAUGUA |  |  | 0.0458 | 0.0241
UCUUUCUAUAGUGAUACCAGACGUACAUGAGGAUCACCCAUGUUACAUUCUUGGUUAAAAGUCCCUUGGCAGCACGAUUUGUUCG | 0.00951 | 0.0102 |  | 
UUUACAUGAGGAUCACCCAUGUGCCAUGAUACCAGACAUGAAAAUGUCCCUUGGCAGCAUGAGUGAUGCAUCCGAAAGGAUGUUU |  |  | 0.0816 | 0.611
GCUGUAAGUGCAGAUACCAGCAAGUGAUAUUUCAUAUGACAUGAGGAUCACCCAUGUAACUGCCCUUGGCAGCUGCACUUACAGC |  |  | 0.213 | 0.0249
GCACGACAUGAGGAUCACCCAUGUGCAGAUACCAGUAAUGUAUAUUACCCUUGGCAGCUGAGUAGAUCUGGAGGGCUAUAGGUAA |  |  | 0.0138 | 0.0208
ACAUGAGGAUCACCCAUGUUCCUCAUUGAUACCAGUGAAUUUAGACGCCCUUGGCAGCGAGUUUUUUUAUAAGAAGUUUUUUUUU | 0.66 | 1.31 |  | 
AGCAUGUUAUCAGAUACCAGACAUCUUUUAAAACAUAUUACAUGAGGAUCACCCAUGUUGGUCCCUUGGCAGCUGAAAUAUUUCA |  |  | 0.272 | 0.0398
GCUUGGGUGGCACAGCCCUGGCAGUGCGAUACCAGCACGGUAACGUGCCCUUGGCAGCGCACAUGAGGAUCACCCAUGUGGUGCG | 0.0695 | 0.345 |  | 
UAAAUAAUCUGGGUGUAGGUAAUAACAGAUACCAGCCAGAUAACUGGCCCUUGGCAGCUGAUAACAUGAGGAUCACCCAUGUAAA |  |  | 0.0805 | 0.224
UAUAGUGUGAUGGAUACCAGCAGAGAAAACGUUUAUCCUAACAUGAGGAUCACCCAUGUAUGCCCUUGGCAGCUGUUGUGUUAUA | 0.0317 | 0.0318 |  | 
